Measured values from the RNAGym collection of RNA variant scans (doi:10.1126/science.aae0568).
Fewer inactive variants are shown than the library holds.

B1: tRNA (parent)
chain: GUUCCGUUGGCGUAAUGGUAACGCGUCUCCCUCCUAAGGAGAAGACUGCGGGUUCGAGUCCCGUACGGAACG

Variants of: B1
Test: yeast fitness relative to wild type (ratio to wild type); higher = fitter; tRNA-Arg(CCU), competitive growth, 37 C, YPD
Procedure, shortened: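 Gene amplicons from the start population and from each of six end populations were read by 100-nucleotide paired-end sequencing. Those end populations came from pooled Saccharomyces cerevisiae strains carrying tRNA-Arg(CCU) gene variants at the native locus, competed in YPD at 37°C for 24 hours. Fitness relative to wild type was worked out from changes in genotype frequencies. Genotypes needed ≥ 100 starting reads, and estimates < 0.5 were set to 0.5.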

Row | Variant | yeast fitness
1 | C5G U35G A43G C49U G63A A65U | ≤ 0.5
2 | C5U A20G U35C A37G | ≤ 0.5
3 | C5G G48A C49U | 0.933
4 | C5G U59G G63A | 0.526
5 | C5U A15U G63A A70U | 0.807
6 | C5G U19C C24U | 0.684
7 | C5U A14U G17C C33U G52C G63A | ≤ 0.5
8 | C5U A65C G68A | 0.681
9 | C5G G44C C55A | ≤ 0.5
10 | C5G U32A G48C C62U | ≤ 0.5
11 | C5U A15G A42G G58C G68A | ≤ 0.5
12 | C5G G44A C55G | 0.527
13 | C5G U47A G68A | ≤ 0.5
14 | C5G U8C C11A U26C U35C G50C G52A | 0.634
15 | C5U A37C C60U G67A | 0.558
16 | C5U A14G C33G A40G | ≤ 0.5
17 | C5U A21U A40U | 0.57
18 | C5U C11G C49U C61A | ≤ 0.5
19 | C5G U7A A14U | 0.624
20 | C5U C11A C24G C27G A36U G38C C60G C66A | 0.522
21 | C5U A14C C55A | ≤ 0.5
22 | C5G U7A A42C | ≤ 0.5
23 | C5G U13G A20U | ≤ 0.5
24 | C5U A14C A69C | ≤ 0.5

Row | Variant | yeast fitness
25 | C5G U13C A21C A70C | ≤ 0.5
26 | C5G U7C G56A A57U C62G | ≤ 0.5
27 | C5U C11A C31U C34U | ≤ 0.5
28 | C5G G48C A69U | 0.587
29 | C5U A21G C27U G41A | ≤ 0.5
30 | C5U A20C C29U C34A C46A G50A A57U | ≤ 0.5
31 | C5U A65U G67A | 0.921
32 | C5U A15U U16A C29U C55U | ≤ 0.5
33 | C5G U13C U35C | ≤ 0.5
34 | C5U C11G C24U A42C A65C A70U | ≤ 0.5
35 | C5G U13A C22G C29G A40U U54C | ≤ 0.5
36 | C5U A40G C49U C62U A65G | ≤ 0.5
37 | C5G U7G C33A | 0.519
38 | C5G G48C C49U U54G C55U C66A | 0.604
39 | C5G U7C C11G A40G A57U | 0.542
40 | C5G U16A C29U A40U G52A A65C | ≤ 0.5
41 | C5U A40U A42G A57C | ≤ 0.5
42 | C5U A20C G23C C24U C31U U64C | ≤ 0.5
43 | C5U A40C A42G | 0.558
44 | C5U A15G G58C G68A | 0.51
45 | C5U A15C A21G C27U C46U | ≤ 0.5
46 | C5U A15G A20G C27G C33U G63A | ≤ 0.5
47 | C5G U35C C49G | ≤ 0.5
48 | C5U A42G G56C | ≤ 0.5

Row | Variant | yeast fitness
49 | C5G U26G C34G A40C C46U C49G | 0.558
50 | C5U A36U A70U | 0.628
51 | C5G U47A | 0.731
52 | C5G G44C C49U U59G | ≤ 0.5
53 | C5G U53G C60A | ≤ 0.5
54 | C5U A14C A21C | 0.552
55 | C5U C11A A14G A42G C49U U64A | ≤ 0.5
56 | C5G U26C C55G U59A U64G | ≤ 0.5
57 | C5G U47A G58A | 0.567
58 | C5U A14C A70U | ≤ 0.5
59 | C5U A21G G44C A57U C62U | ≤ 0.5
60 | C5U A20U C30U | ≤ 0.5
61 | C5G U13A A65G | 0.603
62 | C5U A20U A45C C60U C61A | ≤ 0.5
63 | C5G U28G C31U G51A U54A U59A | 0.522
64 | C5U A21U U28C C30G A70U | ≤ 0.5
65 | C5U A14C A21C U53G A57C | ≤ 0.5
66 | C5U A21U C30G C66A | 0.552
67 | C5G U53C C55A A57G | ≤ 0.5
68 | C5G U28C C31G C62U | ≤ 0.5
69 | C5G U13G A14U G48C | ≤ 0.5
70 | C5U C11A A21G A40U | 0.68
71 | C5U A14G U26C | 0.662
72 | C5U A37C A43C A45C | ≤ 0.5

Row | Variant | yeast fitness
73 | C5G G51A G68A | ≤ 0.5
74 | C5G U8G C11G | 0.509
75 | C5U A65U | 0.999
76 | C5U A65C | 0.922
77 | C5U A14C A45C A65C | 0.561
78 | C5U A45U C62G G63A | ≤ 0.5
79 | C5U A14G U26C C30U A42C C61G | ≤ 0.5
80 | C5U C11G G48C C66U | ≤ 0.5
81 | C5G U7G U32C | 0.604
82 | C5U C11A C24G C27G A36U G38C C60A C66A | ≤ 0.5
83 | C5U C11A C24G C27G A36U G38C A70C | ≤ 0.5
84 | C5G U64G C66U | 0.593
85 | C5G U26A A69C | 0.634
86 | C5U A57U G63A | ≤ 0.5
87 | C5U A37C C61G | ≤ 0.5
88 | C5U A37C C61U | 0.627
89 | C5U A14C C61U | 0.562
90 | C5G U59G C66U | ≤ 0.5
91 | C5G G50A | 0.835
92 | C5G G50C | 0.701
93 | C5U C11A A43U C66U | 0.621
94 | C5U A20C C29A C49G A57G | ≤ 0.5
95 | C5G U7A A20G U47G G50C G51C | ≤ 0.5
96 | C5U A21C C31U | 0.695

Row | Variant | yeast fitness
97 | C5U A20U C30U G63A | ≤ 0.5
98 | C5U A43U C49U | 0.555
99 | C5G G51C | 0.761
100 | C5G G51A | 0.78
101 | C5U A14U C29U C46G | ≤ 0.5
102 | C5U A42U C55U A69C | ≤ 0.5
103 | C5G U13C G58C | 0.74
104 | C5U A15U A20C C55A | ≤ 0.5
105 | C5U A21C C31G C66U | 0.528
106 | C5U A21U C62U A70C | ≤ 0.5
107 | C5U A43U G50U | 0.657
108 | C5U A14C A21C C33U G56A | ≤ 0.5
109 | C5U A14C G63A | ≤ 0.5
110 | C5U A15C | 0.763
111 | C5U A37U C61U | 0.623
112 | C5G U8G A43C G48A | 0.547
113 | C5G U8C A15G C29A G39A | ≤ 0.5
114 | C5G U26C A70G | 0.632
115 | C5U A21U | 0.766
116 | C5U A21C | 0.897
117 | C5U A45C C49U G56A | 0.616
118 | C5U A43U C66U | 0.68
119 | C5G U19A A45C | 0.779
120 | C5G U8C A15G G18C C62U | ≤ 0.5

Row | Variant | yeast fitness
121 | C5U A43G G48A | 0.678
122 | C5G U13A C30U | 0.56
123 | C5G U16A C29U A40U | 0.523
124 | C5U A15G C60A A70C | ≤ 0.5
125 | C5U A42C A69C | 0.803
126 | C5U A21G A42U G58A | 1.02
127 | C5G U8A G41C U47A | 0.605
128 | C5G U16A C27G A42C A65C | ≤ 0.5
129 | C5U A21U C33U G50A | 0.65
130 | C5G U8C G18C C61U A65C | ≤ 0.5
131 | C5G G51C C61G C66U | ≤ 0.5
132 | C5G G58A | 0.957
133 | C5G U19G C22U A43C G51A | ≤ 0.5
134 | C5G U26C A42G A57G C61U | ≤ 0.5
135 | C5U C11U | 0.889
136 | C5U A45U C46G | ≤ 0.5
137 | C5U A15G U16A A20G U28A C30A C33A A36U | ≤ 0.5
138 | C5U A20U C30G C66U | ≤ 0.5
139 | C5U A45G A69G | 0.909
140 | C5G G51C A57U C60U | ≤ 0.5
141 | C5U A15U G17C U26C | ≤ 0.5
142 | C5U C11G C22G C46G | ≤ 0.5
143 | C5U A14C G41C A43C | ≤ 0.5
144 | C5U A37U A42U A69U | ≤ 0.5

Row | Variant | yeast fitness
145 | C5U A20G C22G C29A A45U | 0.563
146 | C5G U35A A40G | ≤ 0.5
147 | C5G U16A A69U | ≤ 0.5
148 | C5U A57G G63A | 0.63
149 | C5U A37G G56C A65C | ≤ 0.5
150 | C5U A43U G44A C46A | ≤ 0.5
151 | C5U A14G A21U A36U G48C C55U | 0.627
152 | C5U A20C A36G G52C | 0.567
153 | C5G U16C C24U | ≤ 0.5
154 | C5U A65G A69G A70U | ≤ 0.5
155 | C5U A15U U54A C55U C66A | ≤ 0.5
156 | C5G U7G C33G A70U | ≤ 0.5
157 | C5U A20U A36G | 0.674
158 | C5U A37C G52C | ≤ 0.5
159 | C5G U13C C22G C33A | 0.635
160 | C5G U7C A20U A43G | ≤ 0.5
161 | C5U A20C G39C G58A | ≤ 0.5
162 | C5U C11G C34U A42C C61A A70U | ≤ 0.5
163 | C5U A45C G56C | 0.572
164 | C5U A45C A70U | 0.813
165 | C5U A45C A70G | 0.76
166 | C5G U19G C22U U32C A65C C66U | ≤ 0.5
167 | C5G G63A A69C | 0.614
